Screening data from PubChem.
Compounds with a hit are over-represented: about 2.1% of the library has one in this group of screens.
Hck-Nef inh = blocks Nef-activated human Hck kinase; Recombinant Hck-YEEI plus Nef, Z-Lyte FRET kinase assay; inhibition, % at 20 µM; 0.68% of 220,000 active; AID 463187;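 active = Hck-Nef kinase inhibition above about 50%, limit read from the data; inactive = inhibition below that limit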;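 also: 0% = DMSO with Hck plus Nef and 100% = Hck alone without Nef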
p97 inhibitor = inhibitors of human p97 ATPase. P55072. recombinant p97 ATPase, Kinase-Glo ATP luminescence, 3 h. inhibition, % at 8 µM. 0.42% of 220,000 active; in the data active = inhibition above about 15%;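 also: 0% = DMSO vehicle and 100% = wells lacking enzyme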
Runt-CBFb FRET = Runt domain-CBFb interaction inhibition | Q01196+Q13951 | Cerulean-Runt/Venus-CBFb FRET ratio 530/480, 1 h | inhibition, % at 20 µM | 0.46% of 220,000 active | AID 1496;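 active = inhibition over about 50% at 20 µM in the single-dose screen, limit read from the data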;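 also: 0% = DMSO wells and 100% = excess unlabeled CBFb competitor control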
Target sequence (Q01196 whole entry, looked up, the tested form may be a part): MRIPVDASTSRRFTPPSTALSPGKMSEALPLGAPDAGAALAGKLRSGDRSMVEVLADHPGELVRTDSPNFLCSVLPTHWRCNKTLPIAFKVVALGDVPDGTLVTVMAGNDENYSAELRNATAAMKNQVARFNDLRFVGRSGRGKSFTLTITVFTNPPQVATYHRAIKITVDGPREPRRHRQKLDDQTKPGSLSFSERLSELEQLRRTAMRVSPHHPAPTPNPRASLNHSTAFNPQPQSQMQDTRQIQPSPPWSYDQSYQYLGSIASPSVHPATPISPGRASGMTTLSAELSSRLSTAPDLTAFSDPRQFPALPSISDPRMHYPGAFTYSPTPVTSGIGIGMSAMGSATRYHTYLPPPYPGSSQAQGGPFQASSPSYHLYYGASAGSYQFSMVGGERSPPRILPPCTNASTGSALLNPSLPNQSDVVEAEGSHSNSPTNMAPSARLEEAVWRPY
Target sequence (Q13951 whole entry, looked up, the tested form may be a part): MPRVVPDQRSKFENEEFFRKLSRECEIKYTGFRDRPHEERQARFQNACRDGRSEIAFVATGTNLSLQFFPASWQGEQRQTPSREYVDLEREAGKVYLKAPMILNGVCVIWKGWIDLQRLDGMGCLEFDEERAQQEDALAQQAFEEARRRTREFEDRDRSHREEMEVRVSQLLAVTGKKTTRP
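test system = Cerulean-Runt domain fusion protein, energy donor | probe or stimulus = Venus-CBFb binding partner, 100 nM | incubation = two 1 h room-temperature incubations shielded from light | detection = fluorescence energy transfer, 422 nm excitation, 530/480 nm emission | measure = loss of energy transfer signal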
Runt-SMMHC FRET = inhibitors of human RUNX1 Runt domain binding to CBFb-SMMHC | Q01196+Q13951 | Cerulean-Runt/Venus-CBFb-SMMHC FRET ratio 530/480, 1 h | inhibition, % at 20 µM | 0.74% of 220,000 active;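 active = mean inhibition across duplicate retests at 20 µM reaching about 50%, limit read from the data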;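 also: 0% = DMSO wells and 100% = wells with excess untagged CBFb-SMMHC; inhibitors lower the FRET ratio by blocking Runt binding to CBFb-SMMHC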
RanGTP-Imp inh = disruptors of Ran-importin-beta complex formation – biochemical, FRET, CFP-Ran, YFP-importin-beta, homogeneous, primary screen | inhibition, % (concentration not given with the values) | cell-free CFP-Ran/YFP-importin-beta FRET ratio | 1.1% of 300,000 active;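 active = more than half of the replicate wells show a fall in the fluorescence ratio signal beyond about 16%, limit read from the data, passing the limit was not always enough; inconclusive = exactly half of the replicate wells pass the set limit; inactive = fewer than half of replicates pass the limit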;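 also: 0% = DMSO wells and 100% = Ran loaded with GDP instead of GTP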
TbHK1 inh = T. brucei hexokinase 1 inhibition. inhibition, % at 10 µM. recombinant TbHK1, G6PDH-coupled NADH A340. 0.11% of 220,000 active. AID 1430;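 active = inhibition of 50% or more in the single-dose primary screen; inactive = inhibition below 50%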
Numbers without * were called inactive.

How did Cc1cccn2c(=O)c3cc(C(=O)NC(C)C)c(=N)n(Cc4ccncc4)c3nc12 do in these assays?
Hck-Nef inh: 130.4*; p97 inhibitor: 1.9; Runt-CBFb FRET: 17.7; Runt-SMMHC FRET: 61.6*; RanGTP-Imp inh: active; TbHK1 inh: -10.1

How did O=C(Nc1cccc(-c2nc3ccccc3s2)c1)c1cc(=O)c2ccccc2o1 do in these assays?
Hck-Nef inh: 52.6*; p97 inhibitor: 9.9; Runt-CBFb FRET: -2.0; Runt-SMMHC FRET: -4.6; RanGTP-Imp inh: 3.0; TbHK1 inh: -10.0

How did COc1ccc(Cl)cc1S(=O)(=O)N1CCC(C(=O)NC2CCCC2)CC1 do in these assays?
RanGTP-Imp inh: 3.7

How did O=C(O)c1cccc(S(=O)(=O)Nc2ccc3[nH]c(=O)[nH]c3c2)c1 do in these assays?
Hck-Nef inh: 27.5; p97 inhibitor: 4.3; Runt-CBFb FRET: -1.7; Runt-SMMHC FRET: -16.5; RanGTP-Imp inh: 16.4*; TbHK1 inh: -4.7

What do the screens show for `O=C(Nc1ccccc1)C1C(c2ccccc2)C1(Cl)Cl` (stereo unspecified)?
RanGTP-Imp inh: 0.8

How did CCCCCCc1cc2cc(-c3nnc(-c4cc(OC)c(OC)c(OC)c4)o3)c(=O)oc2cc1O do in these assays?
Hck-Nef inh: -6.7; p97 inhibitor: -0.6; Runt-CBFb FRET: 123.3*; Runt-SMMHC FRET: 75.1*; RanGTP-Imp inh: 139.3*; TbHK1 inh: -24.6

Results for CN1CCc2c(sc3c2C(=O)NC(c2ccc4c(c2)OCO4)N3)C1 (stereo unspecified) ?
Runt-CBFb FRET: 125.1*; Runt-SMMHC FRET: 151.9*; RanGTP-Imp inh: 41.0*

Results for Cc1ccc2c(c1)N(CC(=O)NCc1cccs1)C(=O)C(C)O2 (stereo unspecified) ?
Hck-Nef inh: 2.0; p97 inhibitor: 1.1; Runt-SMMHC FRET: 0.8; RanGTP-Imp inh: 0.0; TbHK1 inh: 6.0

What do the screens show for `COc1ccccc1N1CCN(C(=O)c2cc3c(=O)n4cccc(C)c4nc3s2)CC1`?
RanGTP-Imp inh: 31.0*

What do the screens show for `CCOC(=O)c1c(-c2ccc(C)s2)csc1N`?
Hck-Nef inh: 2.5; p97 inhibitor: -2.8; Runt-CBFb FRET: 9.9; Runt-SMMHC FRET: -2.2; RanGTP-Imp inh: 24.4*; TbHK1 inh: 8.7

Results for O=C(Nc1nc2c(s1)CN(Cc1ccccc1)CC2)c1c(F)cccc1F ?
Hck-Nef inh: 18.7; p97 inhibitor: -0.9; Runt-CBFb FRET: 49.9; Runt-SMMHC FRET: 98.0*; RanGTP-Imp inh: -1.1; TbHK1 inh: -12.5

How did Cc1cc(-c2ccco2)n2c(nc3ccccc32)c1C#N do in these assays?
Hck-Nef inh: -0.4; p97 inhibitor: 12.0; Runt-CBFb FRET: -48.5; Runt-SMMHC FRET: -221.2; RanGTP-Imp inh: -36.5; TbHK1 inh: -13.9

What do the screens show for `CCOC(=O)COc1ccc2c(C#N)c3ccccn3c2c1`?
Hck-Nef inh: -10.4; p97 inhibitor: 7.2; Runt-CBFb FRET: 19.7; Runt-SMMHC FRET: 92.2*; RanGTP-Imp inh: 4.9; TbHK1 inh: 1.1

How did COc1cc2c(C(=O)NCc3ccc4c(c3)OCO4)cn(CC(C)C)c(=O)c2cc1OC do in these assays?
Hck-Nef inh: 2.4; p97 inhibitor: 3.8; Runt-CBFb FRET: -2.1; Runt-SMMHC FRET: -4.9; RanGTP-Imp inh: 1.2; TbHK1 inh: -2.2

What do the screens show for `COc1cccc(-c2cc(C(F)(F)F)n3nc(C(=O)Nc4c(C)n(C)n(-c5ccccc5)c4=O)cc3n2)c1`?
Hck-Nef inh: 18.7; p97 inhibitor: 3.7; Runt-CBFb FRET: -3.0; Runt-SMMHC FRET: 2.4; RanGTP-Imp inh: 12.9; TbHK1 inh: -4.5

How did CC(C)COc1ccc(/C=C2/Sc3ccccc3C2=O)cc1 do in these assays?
Hck-Nef inh: -0.4; p97 inhibitor: 0.0; Runt-CBFb FRET: -12.5; Runt-SMMHC FRET: -33.8; RanGTP-Imp inh: 43.1*; TbHK1 inh: 2.0

How did COc1ccccc1NS(=O)(=O)c1cc([N+](=O)[O-])ccc1N/N=C/c1sc(N2CCOCC2)nc1-c1ccccc1 do in these assays?
Hck-Nef inh: -1.8; p97 inhibitor: 1.9; Runt-CBFb FRET: -7.6; Runt-SMMHC FRET: -16.3; RanGTP-Imp inh: -7.1; TbHK1 inh: -11.8

How did CCCC(=O)NC(c1cccs1)c1cc([N+](=O)[O-])c2cccnc2c1O (stereo unspecified) do in these assays?
Hck-Nef inh: 4.4; p97 inhibitor: 2.7; Runt-CBFb FRET: 7.4; Runt-SMMHC FRET: 12.3; RanGTP-Imp inh: -1.3; TbHK1 inh: 4.6

Results for COC(=O)Cc1cc(=O)n2[nH]c(C)nc2n1 ?
Hck-Nef inh: -10.3; p97 inhibitor: 3.3; Runt-CBFb FRET: -0.7; Runt-SMMHC FRET: 3.1; RanGTP-Imp inh: 17.6*; TbHK1 inh: -1.4

What do the screens show for `CCN1CCN(C(=O)CSc2cc(=O)n(CC)c3ccccc23)CC1`?
Hck-Nef inh: 0.4; p97 inhibitor: 2.9; Runt-CBFb FRET: -0.9; Runt-SMMHC FRET: -0.6; RanGTP-Imp inh: 36.8*; TbHK1 inh: -8.8

Results for CCNC(=O)CSc1nc2ccccc2c(=O)n1CCCOC(C)C ?
Hck-Nef inh: -3.8; p97 inhibitor: 2.5; Runt-CBFb FRET: -0.6; Runt-SMMHC FRET: 5.1; RanGTP-Imp inh: -3.6; TbHK1 inh: -0.7

What do the screens show for `Cc1oc2cc(O)ccc2c(=O)c1Oc1ccccc1`?
Hck-Nef inh: 5.4; p97 inhibitor: 0.6; Runt-CBFb FRET: -2.1; Runt-SMMHC FRET: -3.0; RanGTP-Imp inh: 6.6; TbHK1 inh: 0.4

Results for CC(=O)Nc1cccc(N/C=C(\C=O)c2nc3ccccc3o2)c1 ?
Hck-Nef inh: 7.4; p97 inhibitor: 1.4; Runt-CBFb FRET: 26.4; Runt-SMMHC FRET: 66.2*; RanGTP-Imp inh: 1.4; TbHK1 inh: -24.8

How did COc1ccc(CCNC(=O)c2cc3c(=O)n4cccc(C)c4nc3s2)cc1OC do in these assays?
RanGTP-Imp inh: -0.8

How did Cc1cc(C)c2c(n1)nn1c(NCCN3CCOCC3)cc(C)nc21 do in these assays?
Hck-Nef inh: 32.5; p97 inhibitor: 2.2; Runt-CBFb FRET: 7.1; Runt-SMMHC FRET: 38.5; RanGTP-Imp inh: 35.5*; TbHK1 inh: -12.6

What do the screens show for `O=C(Nc1cc(C(F)(F)F)ccc1N1CCOCC1)C1Cc2ccccc2CN1C(=O)c1ccco1` (stereo unspecified)?
Hck-Nef inh: 3.5; p97 inhibitor: 6.6; Runt-CBFb FRET: -0.2; Runt-SMMHC FRET: -0.3; RanGTP-Imp inh: 0.3; TbHK1 inh: -9.5

What do the screens show for `COc1ccc2cc(C(=O)NCc3ccco3)c(=Nc3ccc(C(=O)O)cc3)oc2c1`?
Hck-Nef inh: -2.2; p97 inhibitor: 3.8; Runt-CBFb FRET: 0.1; Runt-SMMHC FRET: -0.1; RanGTP-Imp inh: 1.5; TbHK1 inh: -7.5

Results for O=C(COc1ccc(S(=O)(=O)N2CCOCC2)cc1)Nc1ccccc1C(F)(F)F ?
Hck-Nef inh: 4.8; p97 inhibitor: -0.1; Runt-CBFb FRET: 1.7; Runt-SMMHC FRET: 2.1; RanGTP-Imp inh: 26.5*; TbHK1 inh: 1.0

Results for NC(=O)[C@@H]1CCCNc2c(I)cc([N+](=O)[O-])cc2C(=O)N[C@@H](CO)C(=O)N[C@@H](Cc2ccc(O)cc2)C(=O)N1 ?
Hck-Nef inh: -5.3; p97 inhibitor: 6.4; Runt-CBFb FRET: 1.6; Runt-SMMHC FRET: 2.6; RanGTP-Imp inh: -3.4; TbHK1 inh: -5.6

How did CCOC(=O)c1[nH]c2c(c1-c1ccccc1)C(=O)CC(c1ccc(OC)c(OC)c1)C2 (stereo unspecified) do in these assays?
Hck-Nef inh: 5.0; p97 inhibitor: 0.7; Runt-CBFb FRET: 101.6*; Runt-SMMHC FRET: 3.4; RanGTP-Imp inh: 1.3; TbHK1 inh: -2.1

Results for Oc1c(N=Nc2ccccc2)sc2ccccc12 ?
Hck-Nef inh: 18.4; p97 inhibitor: -8.6; Runt-CBFb FRET: -6.1; Runt-SMMHC FRET: -10.3; RanGTP-Imp inh: 28.7*; TbHK1 inh: -1.5
